Results published in ChEMBL document CHEMBL2434854, “Synthesis and anticancer activity of some novel trifluoromethylquinolines carrying a biologically active benzenesulfonamide moiety” (Eur J Med Chem, 2013).

Experiments:
Format in all cases: functional, cell-based
[1] = Anticancer activity against human […] cells after 48 hrs by SRB assay
Procedure, shortened: (§1)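 Cells seeded 10^4 cells/well and allowed to attach for 24 h, then exposed to compounds dissolved in DMSO at 10, 25, 50 and 100 μM, triplicate wells per concentration, for 48 h at 37 °C in 5% CO2. Fixed, stained 30 min with 0.4% (wt/vol) SRB in 1% acetic acid, washed four times with 1% acetic acid, dye recovered in Tris-EDTA, absorbance read. IC50 taken from survival curves; doxorubicin reference.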

HeLa = assay: Anticancer activity against human HeLa cells after 48 hrs by SRB assay; procedure, shortened: as §1
LoVo = assay: Anticancer activity against human LoVo cells after 48 hrs by SRB assay; procedure, shortened: as §1
HepG2 = assay: Anticancer activity against human HepG2 cells after 48 hrs by SRB assay; procedure, shortened: as §1
HT-1080 = assay: Anticancer activity against human HT1080 cells after 48 hrs by SRB assay; conditions: HT-1080, 48 h; procedure, shortened: as §1
MDA-MB-231 = assay: Anticancer activity against human MDA-MB-231 cells after 48 hrs by SRB assay; procedure, shortened: as §1
[2] = Homo sapiens, 48 h, read-out: IC50
[3] = Homo sapiens, HeLa, 48 h, read-out: IC50
[4] = Homo sapiens, LoVo, 48 h, read-out: IC50
[5] = Homo sapiens, MDA-MB-231, 48 h, read-out: IC50
[6] = Homo sapiens, HepG2, 48 h, read-out: IC50

| SMILES | IC50 [1, 2] [µM] | IC50 (HeLa; [3]) [µM] | IC50 (LoVo; [4]) [µM] | IC50 (HepG2; hepg2) | IC50 (HT-1080) [µM] | IC50 (MDA-MB-231; [5]) [µM] | IC50 (HepG2; [6]) [µM] | IC50 (MDA-MB-231; mda-mb-231) | IC50 (LoVo; lovo) | IC50 (HeLa; hela) | IC50 [1] |
| --- | --- | --- | --- | --- | --- | --- | --- | --- | --- | --- | --- |
| O=C(Nc1ccccc1)Nc1ccc(S(=O)(=O)Nc2ccnc3cc(C(F)(F)F)ccc23)cc1 | 24.5 | 41 | 30.2 | Not Active | 25.4 | 52.9 | – | – | – | – | – |
| NS(=O)(=O)c1ccc(N/C(S)=N\c2ccnc3cc(C(F)(F)F)ccc23)cc1 | 36.6 | 36.6 | 34.5 | – | 31 | 52.9 | 52.2 | – | – | – | – |
| CC(=O)NS(=O)(=O)c1ccc(N/C(S)=N\c2ccnc3cc(C(F)(F)F)ccc23)cc1 | 37.6 | 37.6 | 30 | – | 28.3 | 58.6 | 28.4 | – | – | – | – |
| N=C(N)NS(=O)(=O)c1ccc(N/C(S)=N\c2ccnc3cc(C(F)(F)F)ccc23)cc1 | 23.9 | 23.9 | 23.9 | – | 24.3 | – | 33.5 | Not Active | – | – | – |
| Cc1cc(NS(=O)(=O)c2ccc(N/C(S)=N\c3ccnc4cc(C(F)(F)F)ccc34)cc2)on1 | 60.2 | 60.2 | – | – | 27.3 | 80.3 | 28.5 | – | Not Active | – | – |
| Cc1noc(NS(=O)(=O)c2ccc(N/C(S)=N\c3ccnc4cc(C(F)(F)F)ccc34)cc2)c1C | 34 | – | 67 | – | 27.7 | 27.9 | 36.8 | – | – | Not Active | – |
| O=S(=O)(Nc1nccs1)c1ccc(N/C(S)=N\c2ccnc3cc(C(F)(F)F)ccc23)cc1 | 27.2 | 95.2 | 67.1 | – | 27.3 | 24.4 | 28.2 | – | – | – | – |
| O=S(=O)(Nc1ccccn1)c1ccc(N/C(S)=N\c2ccnc3cc(C(F)(F)F)ccc23)cc1 | 33.5 | 68.8 | 87.5 | – | 28 | 49.3 | 28 | – | – | – | – |
| O=S(=O)(Nc1ncccn1)c1ccc(N/C(S)=N\c2ccnc3cc(C(F)(F)F)ccc23)cc1 | 37.8 | – | 34.7 | – | 29.1 | 45.2 | 42.1 | – | – | Not Active | – |
| Cc1ccnc(NS(=O)(=O)c2ccc(N/C(S)=N\c3ccnc4cc(C(F)(F)F)ccc34)cc2)n1 | 31 | 31 | 31 | Not Active | 28.7 | 29.8 | – | – | – | – | – |
| Cc1cc(C)nc(NS(=O)(=O)c2ccc(N/C(S)=N\c3ccnc4cc(C(F)(F)F)ccc34)cc2)n1 | 43.4 | 33 | 40.2 | – | 29.5 | 52.9 | 72.2 | – | – | – | – |
| COc1cc(NS(=O)(=O)c2ccc(N/C(S)=N\c3ccnc4cc(C(F)(F)F)ccc34)cc2)nc(OC)n1 | 64.5 | 53.8 | 76.7 | – | 29.5 | 52.1 | 76.7 | – | – | – | – |
| COc1ncnc(NS(=O)(=O)c2ccc(N/C(S)=N\c3ccnc4cc(C(F)(F)F)ccc34)cc2)c1OC | 81.8 | – | 28.4 | – | 22.8 | 83 | 77.2 | – | – | Not Active | – |
| NS(=O)(=O)c1ccc(Nc2ccnc3cc(C(F)(F)F)ccc23)cc1 | 79 | 61.2 | 26.6 | – | 56.1 | 34.4 | 50.8 | – | – | – | – |
| CC(=O)NS(=O)(=O)c1ccc(Nc2ccnc3cc(C(F)(F)F)ccc23)cc1 | 64.2 | – | 51.5 | – | 41.6 | 75.6 | 46 | – | – | Not Active | – |
| N=C(N)NS(=O)(=O)c1ccc(Nc2ccnc3cc(C(F)(F)F)ccc23)cc1 | 55.2 | 41.3 | 24.7 | Not Active | 49.8 | 28.8 | – | – | – | – | – |
| Cc1cc(NS(=O)(=O)c2ccc(Nc3ccnc4cc(C(F)(F)F)ccc34)cc2)on1 | 74.8 | 97.6 | 33.6 | – | 33.5 | 74.8 | 33.5 | – | – | – | – |
| Cc1noc(NS(=O)(=O)c2ccc(Nc3ccnc4cc(C(F)(F)F)ccc34)cc2)c1C | 53.1 | – | 36 | – | 31.9 | 39.3 | 40.8 | – | – | Not Active | – |
| O=S(=O)(Nc1ccnn1-c1ccccc1)c1ccc(Nc2ccnc3cc(C(F)(F)F)ccc23)cc1 | 52.8 | 34.1 | 56.8 | – | 25.8 | 52.8 | 82.6 | – | – | – | – |
| O=S(=O)(Nc1nccs1)c1ccc(Nc2ccnc3cc(C(F)(F)F)ccc23)cc1 | 66.1 | 70.8 | – | Not Active | 40.3 | 90.8 | – | – | Not Active | – | – |
| O=S(=O)(Nc1ccccn1)c1ccc(Nc2ccnc3cc(C(F)(F)F)ccc23)cc1 | 30.4 | 44.8 | 20.2 | – | 41.8 | 18.4 | 46.1 | – | – | – | – |
| O=S(=O)(Nc1ncccn1)c1ccc(Nc2ccnc3cc(C(F)(F)F)ccc23)cc1 | 34.2 | 78.1 | 27.4 | Not Active | 27.2 | 54.7 | – | – | – | – | – |
| Cc1ccnc(NS(=O)(=O)c2ccc(Nc3ccnc4cc(C(F)(F)F)ccc34)cc2)n1 | 62.5 | – | – | Not Active | 32.5 | – | – | Not Active | Not Active | Not Active | – |
| Cc1cc(C)nc(NS(=O)(=O)c2ccc(Nc3ccnc4cc(C(F)(F)F)ccc34)cc2)n1 | – | 32 | 44.3 | Not Active | 32.8 | 36.2 | – | – | – | – | Not Active |
| COc1cc(NS(=O)(=O)c2ccc(Nc3ccnc4cc(C(F)(F)F)ccc34)cc2)nc(OC)n1 | 37.9 | 83.2 | 50.4 | – | 39.2 | – | 83.8 | Not Active | – | – | – |
| COc1ncnc(NS(=O)(=O)c2ccc(Nc3ccnc4cc(C(F)(F)F)ccc34)cc2)c1OC | 36.9 | – | 39.9 | – | 26 | 49.4 | 66.1 | – | – | Not Active | – |
| O=C(Nc1ccccc1)NS(=O)(=O)c1ccc(Nc2ccnc3cc(C(F)(F)F)ccc23)cc1 | 18.4 | 35.3 | 19.7 | – | 17.9 | 18.4 | 27.6 | – | – | – | – |
| Nc1ccc(S(=O)(=O)Nc2ccnc3cc(C(F)(F)F)ccc23)cc1 | 29.2 | 46 | 53.6 | – | 29.6 | 30.9 | 93.1 | – | – | – | – |
| COc1cccc2c1C(=O)c1c(O)c3c(c(O)c1C2=O)C[C@@](O)(C(=O)CO)C[C@@H]3O[C@H]1C[C@H](N)[C@H](O)[C@H](C)O1 [DOXORUBICIN] | 32.8 | 30.2 | 24.3 | – | 19.2 | 34 | 27.1 | – | – | – | – |
